Experimental data from different studies.
Target: Serine/threonine-protein kinase MAK (MAK, Homo sapiens, UniProt P20794)
Residues used in one study (P20794 1-623): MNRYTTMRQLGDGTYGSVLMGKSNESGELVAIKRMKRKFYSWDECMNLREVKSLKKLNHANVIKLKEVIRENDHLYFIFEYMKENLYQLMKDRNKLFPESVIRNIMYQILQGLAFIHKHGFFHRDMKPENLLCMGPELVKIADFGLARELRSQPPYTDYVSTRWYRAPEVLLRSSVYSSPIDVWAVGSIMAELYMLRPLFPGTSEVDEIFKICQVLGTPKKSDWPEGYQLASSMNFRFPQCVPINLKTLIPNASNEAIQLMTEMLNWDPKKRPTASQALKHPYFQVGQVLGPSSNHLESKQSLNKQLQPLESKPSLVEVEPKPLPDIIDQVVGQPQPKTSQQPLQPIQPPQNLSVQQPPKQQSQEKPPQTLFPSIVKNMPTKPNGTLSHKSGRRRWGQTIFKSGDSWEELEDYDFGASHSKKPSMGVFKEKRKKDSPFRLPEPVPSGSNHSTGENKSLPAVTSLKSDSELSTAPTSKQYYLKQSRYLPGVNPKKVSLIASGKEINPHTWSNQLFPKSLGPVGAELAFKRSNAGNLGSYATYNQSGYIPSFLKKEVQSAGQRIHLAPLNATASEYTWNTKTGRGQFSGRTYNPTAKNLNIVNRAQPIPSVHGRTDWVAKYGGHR

| Structure (SMILES) | assay | setting | measurement | result |
| --- | --- | --- | --- | --- |
| CN1CC(Oc2cnc(C#N)cc2-c2ccn3nc(NC(=O)C4CC4)cc3c2)C1 | enzyme activity, inhibitor | 1 µM | inhibition | 3% |
| Cc1ccc(C(=O)Nc2ccc(CN3CCN(C)CC3)c(C(F)(F)F)c2)cc1C#Cc1cnc2cccnn12 | enzyme activity | 23.5 nM | remaining activity | 93% |
| Nc1ncnc2occ(-c3ccc(NC(=O)Nc4cc(C(F)(F)F)ccc4F)cc3)c12 | cell-free assay | 20 µM | remaining signal | 7.9% |
| O=C(Nc1cnn(-c2csc(C(=O)NC3COC3)c2)c1)Nc1c(F)cccc1Cl | enzyme activity, inhibitor | 5 µM | remaining activity | 97.6% |
| CC(C)CC(=O)N1CCc2nc(-c3ccc(Br)cc3)nc(N(C)Cc3ccccc3)c2C1 | cell-free assay, competition with immobilised ligand | 0.1 µM | remaining binding | 99% |
| Cc1sc(C(=O)NC2COC2)cc1-n1cc(NC(=O)Nc2c(F)cccc2Cl)cn1 | enzyme activity, inhibitor | 10 µM | remaining activity | 120% |
| NS(=O)(=O)c1cc(NC(=O)C2(c3ccccc3Cl)CC2)ccc1Oc1cccc(Cl)c1 | binding, competition with immobilised ligand | 1 µM | remaining binding | 89% |
| Cc1ccc(C(=O)NCc2ccsc2)cc1C#Cc1cn(C(C)C)c2ncnc(N)c12 | enzyme activity, inhibitor | 1 µM | activity vs control | 120% |
